Activity calls are given as the source filed them.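 The calls were made as follows, unless noted: active = viability at or under a set limit in both replicates, limit being median viability minus 3 SD (cut at about 48% in these data, passing the limit was not always enough); inconclusive = at or under the limit in just one replicate; inactive = at or above the limit in both replicates.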
Tests used:
[1] = HUVEC growth inhibition – cell-based, human, primary screen (AID 575;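 active = viability at or below 30% in both replicate assays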;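 also: 100% = median of untreated cell wells with 0.1% DMSO on each plate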); conditions: HUVEC proliferation, CellTiter-Glo luminescence, 72 h; at 10 µM; stronger effect = lower value
Procedure, shortened: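 system = HUVEC primary cells | amount = 1250 cells/well | buffer or medium = supplemented EBM, 2% fetal bovine serum | dosing = single-point 10 µM, DMSO 0.1% final | times = 72 h compound incubation | detection = CTG luminescence | read-out = % viability relative to median vehicle-well signal on each plate | control set = vehicle and MePR control wells | format = collagen-coated 384-well format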

[2] = growth inhibitors of H69AR lung tumor, primary screen, human, duplicate replicates (AID 580); conditions: H69AR lung tumor cells viability, ATP luminescence, 72 h; at 10 µM; stronger effect = lower value;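 also: 100% = mean luminescence of untreated wells and 0% = no signal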
[3] = reversal of MRP1-mediated doxorubicin resistance, pilot screen, H69AR cells, doxorubicin co-treatment (AID 601;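 active = viability loss from added drug above about 55%, and viability with drug at most 40%, in both replicates, limit read from the data, passing the limit was not always enough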); conditions: CellTiter-Glo, 72 h, at 10 µM; for differential viability (reversal): stronger effect = higher value
[4] = 384-well plate pilot, post-Golgi transport modulator project, inhibition of yeast transport mutant growth (AID 636; in the data active = inhibition above about 31%); conditions: absorbance 615 nm, about 18 h, stronger effect = higher value
[5] = growth suppression of yeast trafficking mutant, preliminary HTS, modulators of trafficking downstream of Golgi apparatus project, 1536-format plate, OD 615 nm (AID 637; in the data active = inhibition above about 30%); conditions: yeast transport mutant growth, absorbance 615 nm, 18 h; stronger effect = higher value
[6] = H69AR cells + 2 uM doxorubicin, measured here: viability with 2 uM doxorubicin, stronger effect = lower value
[7] = H69AR cells, compound alone cytotoxicity

SMILES: CS(=O)(=O)N1CCC(C(=O)NCCC2=CCCCC2)CC1
- viability [1]: 99.7% (inactive)
- viability [2]: 99.9% (inactive)
- differential viability (reversal) ([3]; H69AR cells + 2 uM doxorubicin): 20.4% (inactive)
- viability [3, 6]: 79.6%
- viability [3, 7]: 99.9%
- inhibition [4]: -5.73% (inactive)
- inhibition [5]: -1.11% (inactive)

SMILES: Cn1c(=O)c2ccccc2n(Cc2ccccc2F)c1=O
- viability [1]: 101% (inactive)
- viability [2]: 85.2% (inactive)
- differential viability (reversal) ([3]; H69AR cells + 2 uM doxorubicin): -5.55% (inactive)
- viability [3, 6]: 90.8%
- viability [3, 7]: 85.2%
- inhibition [4]: -0.66% (inactive)
- inhibition [5]: 1.75% (inactive)

SMILES: O=C(Cc1nn[nH]n1)NCCC1=CCCCC1
- viability [1]: 82.8% (inactive)
- viability [2]: 95.7% (inactive)
- differential viability (reversal) ([3]; H69AR cells + 2 uM doxorubicin): 4.6% (inactive)
- viability [3, 6]: 91.1%
- viability [3, 7]: 95.7%
- inhibition [4]: -1.04% (inactive)
- inhibition [5]: -4.76% (inactive)

SMILES: COCCOC(=O)C1=C(C)NC(=O)CC1c1cc2c(cc1Br)OCO2 (configuration not stated)
- viability [1]: 89.4% (inactive)
- viability [2]: 97.4% (inactive)
- differential viability (reversal) ([3]; H69AR cells + 2 uM doxorubicin): 25.1% (inactive)
- viability [3, 6]: 72.4%
- viability [3, 7]: 97.4%
- inhibition [4]: -4.67% (inactive)
- inhibition [5]: 2.86% (inactive)

SMILES: Cn1c(COc2ccccc2)nnc1SCC(=O)Nc1ccc(N2CCOCC2)c(Cl)c1
- viability [1]: 94.4% (inactive)
- viability [2]: 94.4% (inactive)
- differential viability (reversal) ([3]; H69AR cells + 2 uM doxorubicin): 11.6% (inactive)
- viability [3, 6]: 82.8%
- viability [3, 7]: 94.4%
- inhibition [4]: -7.37% (inactive)
- inhibition [5]: -0.48% (inactive)

SMILES: Cc1cc(C)n(S(=O)(=O)c2cc(C(=O)O)c(Cl)cc2Cl)n1
- viability [1]: 102% (inactive)
- viability [2]: 82.6% (inactive)
- differential viability (reversal) ([3]; H69AR cells + 2 uM doxorubicin): -10.2% (inactive)
- viability [3, 6]: 92.8%
- viability [3, 7]: 82.6%
- inhibition [4]: -3.47% (inactive)
- inhibition [5]: 4.29% (inactive)

SMILES: COc1ccc2c(c1)CCc1c(C(=O)N3CC4(C)CC3CC(C)(C)C4)noc1-2 (configuration not stated)
- viability [1]: 52.3% (inactive)
- viability [2]: 75.1% (inactive)
- differential viability (reversal) ([3]; H69AR cells + 2 uM doxorubicin): 0.855% (inactive)
- viability [3, 6]: 74.3%
- viability [3, 7]: 75.1%
- inhibition [4]: -2.34% (inactive)
- inhibition [5]: -3.02% (inactive)

SMILES: Nc1nc(-c2ccc(Cl)cc2)nn1C(=O)c1cccnc1
- viability [1]: 98.2% (inactive)
- viability [2]: 96.4% (inactive)
- differential viability (reversal) ([3]; H69AR cells + 2 uM doxorubicin): 0.94% (inactive)
- viability [3, 6]: 95.5%
- viability [3, 7]: 96.4%
- inhibition [4]: 0.13% (inactive)
- inhibition [5]: 4.29% (inactive)

SMILES: Cc1ccc(-c2nnn(CC(=O)N(CC(=O)NCC3CCCO3)c3ccccc3)n2)o1 (configuration not stated)
- viability [1]: 88.7% (inactive)
- viability [2]: 90.9% (inactive)
- differential viability (reversal) ([3]; H69AR cells + 2 uM doxorubicin): 2.55% (inactive)
- viability [3, 6]: 88.4%
- viability [3, 7]: 90.9%
- inhibition [4]: -5.97% (inactive)
- inhibition [5]: -1.11% (inactive)

SMILES: CC(C)NC(=O)c1ccccc1NC(=O)c1ccccc1N(C)S(C)(=O)=O
- viability [1]: 103% (inactive)
- viability [2]: 88.9% (inactive)
- differential viability (reversal) ([3]; H69AR cells + 2 uM doxorubicin): -4.12% (inactive)
- viability [3, 6]: 93%
- viability [3, 7]: 88.9%
- inhibition [4]: -7.37% (inactive)
- inhibition [5]: 1.9% (inactive)

SMILES: O=C(c1ncn[nH]1)N1CCN(c2nc(-c3ccccc3)cs2)CC1
- viability [1]: 104% (inactive)
- viability [2]: 94.5% (inactive)
- differential viability (reversal) ([3]; H69AR cells + 2 uM doxorubicin): 3.58% (inactive)
- viability [3, 6]: 90.9%
- viability [3, 7]: 94.5%
- inhibition [4]: -1.73% (inactive)
- inhibition [5]: 9.68% (inactive)

SMILES: COc1ccccc1NC1=NC2(CCCC2)N=C(N)N1
- viability [1]: 91.3% (inactive)
- viability [2]: 99.7% (inactive)
- differential viability (reversal) ([3]; H69AR cells + 2 uM doxorubicin): 8.79% (inactive)
- viability [3, 6]: 90.9%
- viability [3, 7]: 99.7%
- inhibition [4]: -2.6% (inactive)
- inhibition [5]: 3.02% (inactive)

SMILES: COc1ccc(CCN2C(=O)C3C4C=CC(C4)C3C2=O)cc1OC (configuration not stated)
- viability [1]: 97.7% (inactive)
- viability [2]: 99.8% (inactive)
- differential viability (reversal) ([3]; H69AR cells + 2 uM doxorubicin): 5.05% (inactive)
- viability [3, 6]: 94.8%
- viability [3, 7]: 99.8%
- inhibition [4]: -6.71% (inactive)
- inhibition [5]: -4.44% (inactive)

SMILES: COc1cccc(Nc2nc(=O)[nH]nc2C)c1
- viability [1]: 75.7% (inactive)
- viability [2]: 87.3% (inactive)
- differential viability (reversal) ([3]; H69AR cells + 2 uM doxorubicin): 10.9% (inactive)
- viability [3, 6]: 76.4%
- viability [3, 7]: 87.3%
- inhibition [4]: -2.08% (inactive)
- inhibition [5]: 8.57% (inactive)

SMILES: Nc1nnc(Cc2ccc(Cl)cc2)s1
- viability [1]: 115% (inactive)
- viability [2]: 102% (inactive)
- differential viability (reversal) ([3]; H69AR cells + 2 uM doxorubicin): 15.6% (inactive)
- viability [3, 6]: 86.3%
- viability [3, 7]: 102%
- inhibition [4]: -6.18% (inactive)
- inhibition [5]: 3.49% (inactive)

SMILES: CCCC(=O)Nc1ccccc1-c1nnn(CC(=O)Nc2ccc(OC)cc2)n1
- viability [1]: 73.8% (inactive)
- viability [2]: 83.1% (inactive)
- differential viability (reversal) ([3]; H69AR cells + 2 uM doxorubicin): -14.1% (inactive)
- viability [3, 6]: 97.2%
- viability [3, 7]: 83.1%
- inhibition [4]: -3.33% (inactive)
- inhibition [5]: 5.4% (inactive)

SMILES: O=C(O)c1ccccc1S
- viability [1]: 84.4% (inactive)
- viability [2]: 74.7% (inactive)
- differential viability (reversal) ([3]; H69AR cells + 2 uM doxorubicin): 6.9% (inactive)
- viability [3, 6]: 67.8%
- viability [3, 7]: 74.7%
- inhibition [4]: -2.34% (inactive)
- inhibition [5]: 3.5% (inactive)

SMILES: N#CC1=C(SCc2ccccc2)NC(=O)C(C#N)C12CCCC2 (configuration not stated)
- viability [1]: 72.7% (inactive)
- viability [2]: 83.1% (inactive)
- differential viability (reversal) ([3]; H69AR cells + 2 uM doxorubicin): -9.75% (inactive)
- viability [3, 6]: 92.9%
- viability [3, 7]: 83.1%
- inhibition [4]: -5% (inactive)
- inhibition [5]: 1.9% (inactive)

SMILES: COC(=O)c1c(N)sc(C(=O)N2CCOCC2)c1C
- viability [1]: 95.2% (inactive)
- viability [2]: 97.7% (inactive)
- differential viability (reversal) ([3]; H69AR cells + 2 uM doxorubicin): 6.62% (inactive)
- viability [3, 6]: 91%
- viability [3, 7]: 97.7%
- inhibition [4]: -0.4% (inactive)
- inhibition [5]: -5.87% (inactive)

SMILES: CCOC(=O)c1ccc(NS(=O)(=O)c2ccc(SC)cc2)cc1
- viability [1]: 99% (inactive)
- viability [2]: 108% (inactive)
- differential viability (reversal) ([3]; H69AR cells + 2 uM doxorubicin): 10.8% (inactive)
- viability [3, 6]: 97.4%
- viability [3, 7]: 108%
- inhibition [4]: -7.11% (inactive)
- inhibition [5]: -3.81% (inactive)

SMILES: N#Cc1nc(-c2ccccc2Cl)oc1N1CCOCC1
- viability [1]: 84.2% (inactive)
- viability [2]: 86.8% (inactive)
- differential viability (reversal) ([3]; H69AR cells + 2 uM doxorubicin): 3.5% (inactive)
- viability [3, 6]: 83.3%
- viability [3, 7]: 86.8%
- inhibition [4]: -3.47% (inactive)
- inhibition [5]: 14.1% (inactive)

— PubChem BioAssay
